This passage reports EC50 and Activity results from ChEMBL document CHEMBL3297732, “Aryl-substituted aminobenzimidazoles targeting the hepatitis C virus internal ribosome entry site” (Bioorg Med Chem Lett, 2014).

What is called EC50 is the concentration that produces a half-maximal response.

Calls of active or inactive are those of the source. No cut-off for these calls is given here.

The target of one assay is Internal ribosome entry site (IRES). The experiment in a line: Binding affinity to cyanine dye-labeled HCV IRES subdomain 2a RNA by FRET assay in presence of Mg2+. Also noted: species or system Hepacivirus hominis.
Settings: not given
An outline of the steps: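 Binding to IIa RNA measured by triplicate titration in a FRET assay that tracks ligand-induced conformational capture of the dye-labeled RNA. EC50 taken from a single-site dose-response fit to the titration data, with standard error from the triplicates.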
`CN(C)CCCOc1ccc2c(c1)nc(N)n2-c1ccc(N(C)C)cc1`: the EC50 came out at 95 µM. On the same count and under the same terms, to `CN(C)CCCn1c(N)nc2ccc(Nc3cccnc3)cc21` belongs 160 µM. On the same count and under the same terms, with `CN(C)CCCn1c(N)nc2cccc(-c3cccc(N(C)C)c3)c21` the figure was 290 µM; with `CC(=O)Nc1nc2cc(OCCCN(C)C)ccc2n1-c1ccccc1`, 210 µM; with `CN(C)CCCOc1ccc2nc(N)n(-c3cccc(N(C)C)c3)c2c1`, 120 µM. Still for that read-out and setting: to `CN(C)c1cccc(-n2c(N)nc3ccc(Nc4ccncc4)cc32)c1` belongs 100 µM; to `CC(=O)Nc1nc2cc(OCCN(C)C)ccc2n1-c1ccccc1`, 100 µM; to `CN(C)CCOc1ccc2c(c1)nc(NC(=O)c1ccccc1)n2-c1ccccc1`, greater than 500 µM. For `CN(C)CCCOc1ccc2c(c1)nc(NC(=O)c1ccccc1)n2-c1ccccc1`, the EC50 was greater than 500 µM. For `CN(C)c1cccc(-n2c(N)nc3ccc(Nc4cccnc4)cc32)c1`, the half-maximal effective concentration (EC50) was 74 µM. On the same count and under the same terms, with `CN(C)CCCn1c(N)nc2ccc(Nc3ccncc3)cc21` the figure was 160 µM.

Another assay concerns Internal ribosome entry site (IRES). The assay is described as follows: Non-specific binding affinity to cyanine dye-labeled HCV IRES subdomain 2a RNA assessed as precipitation of dye labeled RNA at 50 to 100 uM by FRET assay in presence of Mg2+. To be noted: Hepacivirus hominis.
Consider `CN(C)CCCOc1ccc2nc(O)n(-c3ccc(N(C)C)cc3)c2c1`, for which the result was Active. Regarding `CN(C)CCCOc1ccc2c(c1)nc(O)n2-c1ccccc1`, the result was Active.

`CN(C)CCOc1ccc2c(c1)nc(O)n2-c1ccccc1`: the outcome was Active. As for `CN(C)CCCOc1ccc2c(c1)nc(NC(=O)c1ccccc1)n2-c1ccc(N(C)C)cc1`, the result was Active.
